Data taken from ChEMBL document CHEMBL3576864, “Striatoids A-F, Cyathane Diterpenoids with Neurotrophic Activity from Cultures of the Fungus Cyathus striatus” (J Nat Prod, 2015).
Activity calls are given as the source filed them. No cut-off for these calls is given here.

Legend:
PC-12 [1] = experiment: Neurotrophic activity in rat PC12 cells assessed as enhancement of NGF-induced neurite outgrowth after 48 hrs by inverted microscopic analysis; type: functional, cell-based
Method in brief: (§1)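 PC-12 cells grown in F-12 (Ham) with 10% heat-inactivated HS, 5% FBS, penicillin/streptomycin, 37 °C, 5% CO2. Seeded on poly-L-lysine wells (2 × 10^4 cells/mL), 24 h. Switched to low serum (1% HS, 0.5% FBS), then dosed 10–40 μM with NGF 20 ng/mL (vehicle 0.1% DMSO), triplicate wells, 48 h. Phase-contrast scoring: ≥100 cells in each of five random fields; neurite ≥ one cell body = positive, as % of cells.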

PC-12 [2] = experiment: Effect on neurite outgrowth in rat PC12 cells at 10 to 40 uM after 48 hrs by inverted microscopic analysis; type: functional, cell-based; method in brief: as §1

Row | Structure (SMILES) | Activity (PC-12 [1]) | Activity (PC-12 [2])
1 | CC(C)C1=C2[C@H]3CC=C4[C@@H]5O[C@]6(O)[C@@]7(O)[C@@H](OC[C@]6(O)O5)O[C@@H]([C@@H]47)[C@]3(C)CC[C@@]2(C)[C@@H](O)C1 | Dose-dependent effect | inactive
2 | CC(C)C1=C2[C@H]3CC=C4[C@H]5O[C@H]6CO[C@H]7O[C@@H]([C@@H]4[C@@]7(O)[C@@]6(O)O5)[C@]3(C)CC[C@@]2(C)[C@@H](O)C1 | Dose-dependent effect | inactive
3 | CC(=O)O[C@@H]1C2=CC[C@@H]3C4=C(C(C)C)C[C@H](O)[C@]4(C)CC[C@@]3(C)[C@H]3O[C@@H]4OC[C@@]1(O)[C@H](O)[C@]4(O)[C@H]23 | Dose-dependent effect | inactive
4 | CC(C)C1=C2[C@H]3CC=C4[C@@H](O)[C@@]5(O)CO[C@H]6O[C@@H]([C@@H]4[C@@]6(O)[C@H]5O)[C@]3(C)CC[C@@]2(C)[C@@H](O)C1 | Dose-dependent effect | inactive
5 | CC(=O)O[C@@H]1[C@H]2CC[C@@H]3C4=C(C(C)C)C[C@H](O)[C@]4(C)CC[C@@]3(C)[C@H]3O[C@@H]4OC[C@@]1(O)[C@H](O)[C@]4(O)[C@H]23 | Dose-dependent effect | inactive
6 | CO[C@H]1O[C@@]2(O)[C@H](O)CO[C@H]3O[C@H]4[C@@H]([C@@H]1CC[C@@H]1C5=C(C(C)C)C[C@H](O)[C@]5(C)CC[C@]14C)[C@]32O | Dose-dependent effect | inactive
